Source: ChEMBL document CHEMBL4257459, “Synergistic antifungal effect of cyclized chalcone derivatives and fluconazole against Candida albicans” (2017)
≈ marks a conversion by molar mass, not a printed value.

Assays:
Candida albicans [1] = assay: Antifungal activity against fluconazole resistant Candida albicans 167-2 by CLSI protocol based broth microdilution method; format: functional
Procedure, shortened: (§1)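 Broth microdilution per CLSI M27-A3 against clinical C. albicans isolates. Strains sub-cultured at least twice on Tryptone Soya Agar, 37 °C, 48 h. Compounds dissolved in DMSO at 2000 μg mL–1 stock. Fluconazole positive control, plus culture, media and vehicle controls. Run in duplicate; MIC in μg mL–1.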

Candida albicans [2] = assay: Antifungal activity against fluconazole susceptible Candida albicans 004gr by CLSI protocol based broth microdilution method; format: functional
Procedure, shortened: (§2)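 Clinical isolates and control strain subcultured at least twice on TSA, 37 °C, 48 h. MICs by CLSI M27-A3 broth microdilution; compounds dissolved in DMSO to 2000 μg mL–1 stock. Fluconazole positive control, culture, media and DMSO vehicle controls in each run. Duplicate experiments; MIC in μg mL–1.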

Candida albicans [3] = assay: Inhibition of ABC efflux pumps in fluconazole susceptible Candida albicans 0079gr assessed as reduction in energy-dependent rhodamine 6G efflux in presence of 0.1 M glucose after 25 mins by fluorescence assay relative to control
Procedure, shortened: (§3)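 Cells grown in TSB at 37 °C for 8 h, washed, resuspended in glucose-free PBS at 1 × 10^8 cells. De-energized 45 min with 5 mM deoxyglucose plus 5 mM dinitrophenol. […] Washed, sampled 5–25 min, then 0.1 M glucose added. Absorbance 527 nm, R6G from standard curve.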

Candida albicans [4] = assay: Antifungal activity against fluconazole resistant Candida albicans 167-2 in presence of fluconazole by CLSI protocol based broth microdilution method; format: functional
Procedure, shortened: (§4)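 Checkerboard-style combination with fluconazole at a 1 : 1 ratio, over concentrations 2–4 fold below each agent's MIC alone, by CLSI broth microdilution. Fractional inhibitory concentration index calculated and interpreted as synergy (<0.5), additive (0.5–1), indifferent or antagonistic.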

Candida albicans [5] = assay: Inhibition of ergosterol biosynthesis in fluconazole susceptible Candida albicans ATCC 90028 at 0.5 to 1 times MIC relative to control; format: functional
Procedure, shortened: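 ATCC90028 grown in 50 ml TSB with MIC and ½ MIC of compound; untreated and 8 μg mL–1 fluconazole controls. Sterols extracted by alcoholic KOH method and spectrophotometrically scanned; ergosterol % calculated from A281.5 and A230 (E values 290 and 518) with dilution factor, per pellet weight.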

Candida albicans [6] = assay: Antifungal activity against Candida albicans ATCC 90028 in presence of fluconazole by CLSI protocol based broth microdilution method; format: functional
Candida albicans [7] = assay: Antifungal activity against Candida albicans ATCC 90028 by CLSI protocol based broth microdilution method; format: functional; procedure, shortened: as §2
Candida albicans [8] = assay: Antifungal activity against fluconazole resistant Candida albicans A171 in presence of fluconazole by CLSI protocol based broth microdilution method; format: functional; procedure, shortened: as §4
Candida albicans [9] = assay: Inhibition of ABC efflux pumps in fluconazole susceptible Candida albicans 0072gr assessed as reduction in energy-dependent rhodamine 6G efflux in presence of 0.1 M glucose after 25 mins […] relative to control
Candida albicans [10] = assay: Inhibition of ABC efflux pumps in fluconazole susceptible Candida albicans 003gr assessed as reduction in energy-dependent rhodamine 6G efflux in presence of 0.1 M glucose after 25 mins […] relative to control
Candida albicans [11] = assay: Inhibition of ergosterol biosynthesis in fluconazole resistant Candida albicans A171 at 0.5 to 1 times MIC relative to control; format: functional
Procedure, shortened: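 Total sterols quantified by alcoholic KOH extraction in cells grown in 50 ml TSB with compounds at MIC and ½ MIC; untreated and 8 μg mL–1 fluconazole controls. Spectral scan; ergosterol content from A281.5 and A230 absorbances, dilution factor and pellet weight, correcting for 24(28) DHE.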

Candida albicans [12] = assay: Down regulation of ERG11 gene expression in fluconazole susceptible Candida albicans ATCC 90028 at MIC after 2 hrs by qRT PCR analysis relative to control; format: functional
Procedure, shortened: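 Cells exposed to compound at MIC for 2 h; total RNA isolated, cDNA synthesised, ERG11 measured by real-time qPCR with ACT1 as endogenous control. Triplicate independent experiments; mean ± standard deviation.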

Candida albicans [13] = assay: Antifungal activity against fluconazole susceptible Candida albicans 004B1 in presence of fluconazole by CLSI protocol based broth microdilution method; format: functional
Candida albicans [14] = assay: Inhibition of ABC efflux pumps in fluconazole susceptible Candida albicans 002B1 assessed as reduction in energy-dependent rhodamine 6G efflux in presence of 0.1 M glucose after 25 mins […] relative to control
Candida albicans [15] = assay: Inhibition of ABC efflux pumps in fluconazole resistant Candida albicans 167-1 assessed as reduction in energy-dependent rhodamine 6G efflux in presence of 0.1 M glucose after 25 mins […] relative to control
Candida albicans [16] = assay: Antifungal activity against fluconazole susceptible Candida albicans 002B1 in presence of fluconazole by CLSI protocol based broth microdilution method; format: functional
Candida albicans [17] = assay: Antifungal activity against fluconazole resistant Candida albicans A171 by CLSI protocol based broth microdilution method; format: functional; procedure, shortened: as §1
Candida albicans [18] = assay: Inhibition of ABC efflux pumps in fluconazole susceptible Candida albicans 004gr assessed as reduction in energy-dependent rhodamine 6G efflux in presence of 0.1 M glucose after 25 mins by fluorescence assay relative to control; procedure, shortened: as §3
Candida albicans [19] = assay: Antifungal activity against fluconazole susceptible Candida albicans 003gr in presence of fluconazole by CLSI protocol based broth microdilution method; format: functional
Candida albicans [20] = assay: Antifungal activity against fluconazole susceptible Candida albicans 004gr in presence of fluconazole by CLSI protocol based broth microdilution method; format: functional
Candida albicans [21] = assay: Down regulation of ERG11 gene expression in fluconazole resistant Candida albicans A171 at MIC after 2 hrs by qRT PCR analysis relative to control; format: functional
Procedure, shortened: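 Cells exposed 2 h to test agents at MIC. Total RNA isolated, cDNA synthesized, qPCR for ERG11 with ACT1 as endogenous control. Triplicate independent experiments, reported as mean ± standard deviation.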

Candida albicans [22] = assay: Inhibition of ABC efflux pumps in fluconazole resistant Candida albicans A171 assessed as reduction in energy-dependent rhodamine 6G efflux in presence of 0.1 M glucose after 25 mins by fluorescence assay relative to control; procedure, shortened: as §3
Candida albicans [23] = assay: Antifungal activity against fluconazole susceptible Candida albicans 0079gr by CLSI protocol based broth microdilution method; format: functional; procedure, shortened: as §2
Candida albicans [24] = assay: Inhibition of ABC efflux pumps in fluconazole resistant Candida albicans 167-2 assessed as reduction in energy-dependent rhodamine 6G efflux in presence of 0.1 M glucose after 25 mins […] relative to control
Candida albicans [25] = assay: Antifungal activity against fluconazole susceptible Candida albicans 002B1 by CLSI protocol based broth microdilution method; format: functional; procedure, shortened: as §2
Candida albicans [26] = assay: Antifungal activity against fluconazole resistant Candida albicans 167-1 by CLSI protocol based broth microdilution method; format: functional; procedure, shortened: as §1
Candida albicans [27] = assay: Antifungal activity against fluconazole susceptible Candida albicans 0072gr in presence of fluconazole by CLSI protocol based broth microdilution method; format: functional
Candida albicans [28] = assay: Antifungal activity against fluconazole susceptible Candida albicans 003gr by CLSI protocol based broth microdilution method; format: functional; procedure, shortened: as §2
Candida albicans [29] = assay: Inhibition of ABC efflux pumps in fluconazole susceptible Candida albicans 004B1 assessed as reduction in energy-dependent rhodamine 6G efflux in presence of 0.1 M glucose after 25 mins by fluorescence assay relative to control; procedure, shortened: as §3
Candida albicans [30] = assay: Antifungal activity against fluconazole susceptible Candida albicans 004B1 by CLSI protocol based broth microdilution method; format: functional; procedure, shortened: as §2
Candida albicans [31] = assay: Antifungal activity against fluconazole susceptible Candida albicans 0072gr by CLSI protocol based broth microdilution method; format: functional; procedure, shortened: as §2
Candida albicans [32] = assay: Antifungal activity against fluconazole susceptible Candida albicans 0079gr in presence of fluconazole by CLSI protocol based broth microdilution method; format: functional
Candida albicans [33] = assay: Antifungal activity against fluconazole resistant Candida albicans 167-1 in presence of fluconazole by CLSI protocol based broth microdilution method; format: functional; procedure, shortened: as §4

Row | Compound | MIC (Candida albicans [1]) [µg/mL] | MIC (Candida albicans [2]) [µg/mL] | inhibition (Candida albicans [3]) [%] | fractional inhibitory concentration index (FICI) (Candida albicans [4]) | inhibition (INH) (Candida albicans [5]) | fractional inhibitory concentration index (FICI) (Candida albicans [6]) | MIC (Candida albicans [7]) [µg/mL] | fractional inhibitory concentration index (FICI) (Candida albicans [8]) | inhibition (Candida albicans [9]) [%] | inhibition (Candida albicans [10]) [%] | inhibition (INH) (Candida albicans [11]) | fold change (FC) (Candida albicans [12]) | fractional inhibitory concentration index (FICI) (Candida albicans [13]) | inhibition (Candida albicans [14]) [%] | inhibition (Candida albicans [15]) [%] | fractional inhibitory concentration index (FICI) (Candida albicans [16]) | MIC (Candida albicans [17]) [µg/mL] | inhibition (Candida albicans [18]) [%] | fractional inhibitory concentration index (FICI) (Candida albicans [19]) | fractional inhibitory concentration index (FICI) (Candida albicans [20]) | further results
1 | NC(=S)N1N=C(c2ccccc2)CC1c1ccc(C2CC(c3ccccc3)=NN2C(N)=S)cc1 (stereo unspecified) | 125 to 500 (≈ 258 to 1030 µM) | 8 to 125 (≈ 16.5 to 258 µM) | < 20 | 0.372 - 1.5 | 66 - 99% | 0.53 - 2.19 | 8 to 125 (≈ 16.5 to 258 µM) | 0.372 - 1.5 | < 20 | < 20 | 49 - 94% | 1.5 - 13 | 0.53 - 2.19 | < 20 | < 20 | 0.53 - 2.19 | 125 to 500 (≈ 258 to 1030 µM) | < 20 | 0.53 - 2.19 | 0.53 - 2.19 | fold change (FC) (Candida albicans [21]): 1.25 - 10; inhibition (Candida albicans [22]): < 20%; MIC (Candida albicans [23]): 8 to 125 µg/mL (≈ 16.5 to 258 µM); inhibition (Candida albicans [24]): < 20%; MIC (Candida albicans [25]): 8 to 125 µg/mL (≈ 16.5 to 258 µM); MIC (Candida albicans [26]): 125 to 500 µg/mL (≈ 258 to 1030 µM); fractional inhibitory concentration index (FICI) (Candida albicans [27]): 0.53 - 2.19; MIC (Candida albicans [28]): 8 to 125 µg/mL (≈ 16.5 to 258 µM); inhibition (Candida albicans [29]): < 20%; MIC (Candida albicans [30]): 8 to 125 µg/mL (≈ 16.5 to 258 µM); MIC (Candida albicans [31]): 8 to 125 µg/mL (≈ 16.5 to 258 µM); fractional inhibitory concentration index (FICI) (Candida albicans [32]): 0.53 - 2.19; fractional inhibitory concentration index (FICI) (Candida albicans [33]): 0.372 - 1.5
2 | O=C(/C=C/c1ccc(/C=C/C(=O)c2ccccc2)cc1)c1ccccc1 | 16 to 31 (≈ 47.3 to 91.6 µM) | 2 to 16 (≈ 5.91 to 47.3 µM) | < 20 | 0.266 - 0.27 | 66 - 99% | 0.31 - 1.5 | 2 to 16 (≈ 5.91 to 47.3 µM) | 0.266 - 0.27 | < 20 | < 20 | 49 - 94% | 1.5 - 13 | 0.31 - 1.5 | < 20 | < 20 | 0.31 - 1.5 | 16 to 31 (≈ 47.3 to 91.6 µM) | < 20 | 0.31 - 1.5 | 0.31 - 1.5 | fold change (FC) (Candida albicans [21]): 1.25 - 10; inhibition (Candida albicans [22]): < 20%; MIC (Candida albicans [23]): 2 to 16 µg/mL (≈ 5.91 to 47.3 µM); inhibition (Candida albicans [24]): < 20%; MIC (Candida albicans [25]): 2 to 16 µg/mL (≈ 5.91 to 47.3 µM); MIC (Candida albicans [26]): 16 to 31 µg/mL (≈ 47.3 to 91.6 µM); fractional inhibitory concentration index (FICI) (Candida albicans [27]): 0.31 - 1.5; MIC (Candida albicans [28]): 2 to 16 µg/mL (≈ 5.91 to 47.3 µM); inhibition (Candida albicans [29]): < 20%; MIC (Candida albicans [30]): 2 to 16 µg/mL (≈ 5.91 to 47.3 µM); MIC (Candida albicans [31]): 2 to 16 µg/mL (≈ 5.91 to 47.3 µM); fractional inhibitory concentration index (FICI) (Candida albicans [32]): 0.31 - 1.5; fractional inhibitory concentration index (FICI) (Candida albicans [33]): 0.266 - 0.27
